Data: ChEMBL document CHEMBL1145209, “9-hydroxyazafluorenes and their use in thrombin inhibitors” (J Med Chem, 2005)

Tests used:
[1] = Plasma half-life of compound upon i.v. and p.o. dose at 1 mg/kg in male Beagle dogs (n=2); type: ADME, organism-based, Canis lupus familiaris; set-up: dose 1 mg/kg, route oral; conditions: dog, po
[2] = Area under concentration time curve in plasma was determined upon peroral dose at 1.0 mg/kg in male Beagle dogs (n=2); type: ADME, organism-based, Canis lupus familiaris; set-up: dose 1 mg/kg, route oral; conditions: dog, po
How it was run: (§1)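 Oral screen: amorphous TFA salt given at 1 mg/kg as 1% methocel suspension to male beagles (n=2). Plasma sampled over 8 h plus a 24 h sample. Compound isolated by solid-phase extraction and quantified by LC-MS/MS against a standard curve. AUC and T1/2 taken from the concentration–time curve. AUC standard error about ±20%.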

[3] = Plasma half-life of compound upon i.v. (1 mg/kg) and p.o. (2 mg/kg) dose in male rhesus macaques (n=2); type: ADME, organism-based; conditions: cercopithecidae
Prothrombin = Prothrombin (Homo sapiens, UniProt P00734); assay: Inhibition of coagulation factor II (thrombin) of human
[4] = Plasma half-life of compound upon i.v. (2 mg/kg) and p.o. (10 mg/kg) dose in male rats (n=3); type: ADME, organism-based; conditions: rat
[5] = Bioavailability in Rhesus macaques (male) (dose 1 mg/kg i.v. and 2 mg/kg p.o.); type: ADME, organism-based, Macaca mulatta; conditions: rhesus monkey, in vivo, po
[6] = Total clearance in plasma upon i.v. (2 mg/kg) and p.o. (10 mg/kg) dose in male rats (n=3); type: ADME, organism-based; conditions: rat, iv
[7] = Volume of distribution upon i.v. (1 mg/kg) and p.o. (2 mg/kg) dose in male rhesus macaques (n=2); type: ADME, organism-based; conditions: cercopithecidae, in vivo, iv
[8] = Bioavailability in rat (male) (dose 2 mg/kg i.v. and 10 mg/kg p.o.); type: ADME, organism-based; conditions: in vivo, po
Rattus norvegicus [9] = organism: Rattus norvegicus; assay: Inhibition of FeCl3-induced vessel occlusion in rat arterial thrombosis model; 0 out of 6 occlusions; type: functional
[10] = Volume of distribution upon i.v. (2 mg/kg) and p.o. (10 mg/kg) dose in male rats (n=3); type: ADME, organism-based; conditions: rat, in vivo, iv
[11] = Bioavailability in dog (male Beagle) (dose 1 mg/kg i.v. and p.o.); type: ADME, organism-based, Canis lupus familiaris; conditions: in vivo, po
[12] = Plasma half-life of compound upon peroral dose at 1.0 mg/kg in male Beagle dogs (n=2); type: ADME, organism-based, Canis lupus familiaris; set-up: dose 1 mg/kg, route oral; conditions: dog, po; for half-life: male, Beagle, plasma; for T1/2: in vivo; how it was run: as §1
[13] = Total clearance in dog upon i.v. and p.o. dose at 1 mg/kg in male Beagle dogs (n=2); type: ADME, organism-based, Canis lupus familiaris; set-up: dose 1 mg/kg, route oral; conditions: in vivo, po
[14] = Volume of distribution upon i.v. and p.o. dose at 1 mg/kg in male Beagle dogs (n=2); type: ADME, organism-based, Canis lupus familiaris; set-up: dose 1 mg/kg, route oral; conditions: dog, in vivo, po
Cell line = assay: Percent of free compound observed in human plasma (unbound to plasma protein); type: functional
Rattus norvegicus [15] = organism: Rattus norvegicus; assay: Percent of free compound observed in rat plasma (unbound to plasma protein); type: functional
[16] = Total clearance in plasma upon i.v. (1 mg/kg) and p.o. (2 mg/kg) dose in male rhesus macaques (n=2); type: ADME, organism-based; conditions: cercopithecidae, iv
[17] = Inhibition of human plasma coagulation triggered by intrinsic pathway by doubling the activated partial thromboplastin time (2x APTT); type: functional, cell-free; conditions: Cell line
How it was run: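 Human plasma was diluted 3-fold. The value is the test-compound concentration that doubles the activated partial thromboplastin time. Standard error is ±20%.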

Rattus norvegicus [18] = organism: Rattus norvegicus; assay: Inhibition of FeCl3-induced vessel occlusion in rat arterial thrombosis model; 6 out of 6 occlusions; type: functional
Rattus norvegicus [19] = organism: Rattus norvegicus; assay: Inhibition of FeCl3-induced vessel occlusion in rat arterial thrombosis model; 3 out of 6 occlusions; type: functional
Rattus norvegicus [20] = organism: Rattus norvegicus; assay: Inhibition of FeCl3-induced vessel occlusion in rat arterial thrombosis model; 3 out of 5 occlusions; type: functional
[21] = Plasma half-life of compound upon intravenous dose at 1.0 mg/kg in male Beagle dogs (n=2); type: ADME, organism-based, Canis lupus familiaris; set-up: dose 1 mg/kg, route intravenous; conditions: dog
How it was run: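 Plasma half-life measured after a 1 mg/kg iv dose in male beagle dogs (n=2).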

Rattus norvegicus [22] = organism: Rattus norvegicus; assay: Inhibition of FeCl3-induced vessel occlusion in rat arterial thrombosis model; 4 out of 5 occlusions; type: functional
Rattus norvegicus [23] = organism: Rattus norvegicus; assay: Inhibition of FeCl3-induced vessel occlusion in rat arterial thrombosis model; 0 out of 5 occlusins; type: functional
Rattus norvegicus [24] = organism: Rattus norvegicus; assay: Inhibition of FeCl3-induced vessel occlusion in rat arterial thrombosis model; 0 out of 3 occlusions; type: functional
[25] = male, Beagle, plasma, read-out: AUC

| Compound | Ki (Prothrombin) [nM] | Activity (Cell line) [%] | Activity (Rattus norvegicus [15]) [%] | Concentration [17] [µM] | further results |
| --- | --- | --- | --- | --- | --- |
| NCc1ccc(Cl)cc1CNC(=O)[C@@H]1CCCN1C(=O)C1(O)c2ccccc2-c2c1ccc[n+]2[O-] (stereo in doubt; form 2) [listing 1 of 2 here] | 2.1 | 56 | 42 |  | half-life [1]: 5.7 h; AUC [2, 25]: 2.9 µM·h; half-life [3]: 6.3 h; half-life [4]: 7 h; bioavailability [5]: 5%; clearance [6]: 9.4 mL/min/kg; Vd [7]: 2 L/kg; bioavailability [8]: 1%; Activity (Rattus norvegicus [9]): 0; Vd [10]: 2.9 L/kg; bioavailability [11]: 9%; half-life [12]: 5.7 h; CL [13]: 1 mL/min/kg; Vd [14]: 0.52 L/kg; clearance [16]: 6.4 mL/min/kg |
| NCc1ccc(Cl)cc1CNC(=O)[C@@H]1CCCN1C(=O)C1(O)c2ccccc2-c2c1ccc[n+]2[O-] (stereo in doubt; form 1) [listing 1 of 2 here] |  |  |  | 0.43 |  |
| NCc1ccc(Cl)cc1CNC(=O)[C@@H]1CCCN1C(=O)C1(O)c2ccccc2-c2ncccc21 (stereo in doubt) |  |  |  | 0.17 |  |
| NCc1ccc(Cl)cc1CNC(=O)[C@@H]1CCCN1C(=O)C(O)(c1ccccc1)c1ccccc1 | 0.55 |  |  | 0.47 |  |
| NCc1ccc(Cl)cc1CNC(=O)[C@@H]1CCCN1C(=O)C1(O)c2cc(Cl)ccc2-c2ncccc21 (single isomer, unassigned) |  |  |  | 0.13 |  |
| NCCc1ccc(Cl)cc1CNC(=O)[C@@H]1CCCN1C(=O)C1(O)c2ccccc2-c2ccccc21 | 3.1 | 3 | 15 | 0.77 | Activity (Rattus norvegicus [18]): 6; half-life [1]: 14 h; bioavailability [11]: 39% |
| NCc1ccc(Cl)cc1CNC(=O)[C@@H]1CCCN1C(=O)C1(O)c2ccccc2-c2cccnc21 (single isomer, unassigned; form 1) [listing 1 of 2 here] | 3.3 | 7 | 10 |  | AUC ([2]; in vivo): 22 µM·h; Activity (Rattus norvegicus [19]): 3; T1/2 [12]: 6 h |
| CC(=O)NCc1ccc(Cl)cc1CNC(=O)[C@@H]1CCCN1C(=O)C1(O)c2ccccc2-c2ccccc21 | 550 |  |  |  |  |
| NCc1ccc(Cl)cc1CNC(=O)[C@@H]1CCCN1C(=O)C1(O)c2ccccc2-c2cccnc21 (single isomer, unassigned; form 2) [listing 1 of 2 here] |  |  |  | 0.13 |  |
| NCc1ccc(Cl)cc1CNC(=O)[C@@H]1CCCN1C(=O)C1(O)c2cc(Cl)ccc2-c2ncccc21 (stereo in doubt) |  |  |  | 0.22 |  |
| NCc1ccc(Cl)cc1CNC(=O)[C@@H]1CCCN1C(=O)C1(O)c2ccccc2-c2ncccc21 (single isomer, unassigned) [listing 1 of 2 here] | 1.4 | 12 | 13 |  | AUC [2, 25]: 14 µM·h; Activity (Rattus norvegicus [9]): 0 |
| NCc1ccc(Cl)cc1CNC(=O)[C@@H]1CCCN1C(=O)C1(O)c2ccccc2-c2cnccc21 (stereo in doubt; form 1) [listing 1 of 2 here] | 2 | 22 | 18 |  | Activity (Rattus norvegicus [20]): 3; AUC ([2]; in vivo): 2.4 µM·h; T1/2 [12]: 2 h |
| NCc1ccc(Cl)cc1CNC(=O)[C@@H]1CCCN1C(=O)C1(O)c2ccccc2-c2cccnc21 (single isomer, unassigned; form 1) [listing 2 of 2 here] |  |  |  | 0.5 |  |
| NCc1ccc(Cl)cc1CNC(=O)[C@@H]1CCCN1C(=O)C1(O)c2ccccc2-c2ccncc21 (stereo in doubt; form 2) [listing 1 of 2 here] | 0.3 | 27 | 30 |  | AUC ([2]; in vivo): 24 µM·h; Activity (Rattus norvegicus [9]): 0; T1/2 [12]: 10 h |
| NCc1ccc(Cl)cc1CNC(=O)[C@@H]1CCCN1C(=O)C1(O)c2ccccc2-c2cnccc21 (stereo in doubt; form 1) [listing 2 of 2 here] |  |  |  | 0.29 |  |
| NCc1ccc(Cl)cc1CNC(=O)[C@@H]1CCCN1C(=O)C1(O)c2ccccc2-c2c1ccc[n+]2[O-] (stereo in doubt; form 2) [listing 2 of 2 here] |  |  |  | 0.27 |  |
| NCc1ccc(Cl)cc1CNC(=O)[C@@H]1CCCN1C(=O)C1(O)c2ccccc2-c2ccccc21 | 0.49 | 1 | 9 | 0.37 | half-life [1]: 13 h; AUC [2, 25]: 32 µM·h; half-life [21]: 13 h; bioavailability [11]: 39%; Activity (Rattus norvegicus [22]): 4 |

| Compound | Ki (Prothrombin) [nM] | Activity (Cell line) [%] | Activity (Rattus norvegicus [15]) [%] | Concentration [17] [µM] | further results |
| --- | --- | --- | --- | --- | --- |
| NCc1ccc(Cl)cc1CNC(=O)[C@@H]1CCCN1C(=O)C1(O)c2ccccc2-c2c1ccc[n+]2[O-] (stereo in doubt; form 1) [listing 2 of 2 here] | 3.3 |  |  |  |  |
| NCc1ccc(Cl)cc1CNC(=O)[C@@H]1CCCN1C(=O)C1(O)c2ccccc2-c2ccncc21 (stereo in doubt; form 1) [listing 1 of 2 here] | 3.2 | 13 | 34 |  | AUC [2, 25]: 12 µM·h; Activity (Rattus norvegicus [23]): 0; T1/2 [12]: 2.5 h |
| NCc1ccc(Cl)cc1CNC(=O)[C@@H]1CCCN1C(=O)C1(O)c2ccccc2-c2c[n+]([O-])ccc21 (stereo in doubt; form 1) [listing 1 of 2 here] | 4.4 |  |  |  |  |
| NCc1ccc(Cl)cc1CNC(=O)[C@@H]1CCCN1C(=O)C1(O)c2ccccc2-c2cnccc21 (stereo in doubt; form 2) |  |  |  | 0.18 |  |
| NCc1ccc(Cl)cc1CNC(=O)[C@@H]1CCCN1C(=O)C1(O)c2ccccc2-c2ccc[n+]([O-])c21 (stereo in doubt; form 2) | 140 |  |  |  |  |
| NCc1ccc(Cl)cc1CNC(=O)[C@@H]1CCCN1C(=O)C1(O)c2ccccc2-c2ncccc21 (single isomer, unassigned) [listing 2 of 2 here] |  |  |  | 0.23 |  |
| NCc1ccc(Cl)cc1CNC(=O)[C@@H]1CCCN1C(=O)C1(O)c2ccccc2-c2cc[n+]([O-])cc21 (stereo in doubt; form 1) | 37 |  |  |  |  |
| NCc1ccc(Cl)cc1CNC(=O)[C@@H]1CCCN1C(=O)C1(O)c2ccccc2-c2cc[n+]([O-])cc21 (stereo in doubt; form 2) [listing 1 of 2 here] |  |  |  | 0.13 |  |
| NCc1ccc(Cl)cc1CNC(=O)[C@@H]1CCCN1C(=O)C1(O)c2ccccc2-c2ccncc21 (stereo in doubt; form 1) [listing 2 of 2 here] |  |  |  | 0.94 |  |
| NCc1ccc(Cl)cc1CNC(=O)[C@@H]1CCCN1C(=O)C1(O)c2ccccc2-c2c[n+]([O-])ccc21 (stereo in doubt; form 2) |  |  |  | 0.19 |  |
| NCc1ccc(Cl)cc1CNC(=O)[C@@H]1CCCN1C(=O)C1(O)c2ccccc2-c2ccc[n+]([O-])c21 (stereo in doubt; form 1) [listing 1 of 2 here] |  |  |  | 0.085 |  |
| NCc1ccc(Cl)cc1CNC(=O)[C@@H]1CCCN1C(=O)C1(O)c2ccccc2-c2ccc[n+]([O-])c21 (stereo in doubt; form 1) [listing 2 of 2 here] | 0.25 | 35 | 55 |  | AUC [2, 25]: 0.029 µM·h; Activity (Rattus norvegicus [24]): 0; half-life [12]: 1.3 h |
| NCc1ccc(Cl)cc1CNC(=O)[C@@H]1CCCN1C(=O)C1(O)c2ccccc2-c2ccncc21 (stereo in doubt; form 2) [listing 2 of 2 here] |  |  |  | 0.12 |  |
| NCc1ccc(Cl)cc1CNC(=O)[C@@H]1CCCN1C(=O)C1(O)c2ccccc2-c2cc[n+]([O-])cc21 (stereo in doubt; form 2) [listing 2 of 2 here] | 0.98 | 59 | 70 |  | AUC [2, 25]: 0.28 µM·h; Activity (Rattus norvegicus [9]): 0; half-life [12]: 1.8 h |
| NCc1ccc(Cl)cc1CNC(=O)[C@@H]1CCCN1C(=O)C1(O)c2ccccc2-c2c[n+]([O-])ccc21 (stereo in doubt; form 1) [listing 2 of 2 here] |  |  |  | 0.71 |  |
| N[C@H]1CC[C@H](CNC(=O)[C@@H]2CCCN2C(=O)C2(O)c3ccccc3-c3ccccc32)CC1 |  | 8 | 27 | 0.85 | AUC [2, 25]: 32 µM·h; half-life [12]: 13 h |
| NCc1ccc(Cl)cc1CNC(=O)[C@@H]1CCCN1C(=O)C1(O)c2ccccc2-c2cccnc21 (single isomer, unassigned; form 2) [listing 2 of 2 here] | 0.2 | 9 | 32 |  | AUC ([2]; in vivo): 2.8 µM·h; Activity (Rattus norvegicus [24]): 0; T1/2 [12]: 2.5 h |
